Data on 11 molecules can be found in ChEMBL document CHEMBL1667737, “Cytochrome P450 3A4 inhibitory constituents of the wood of Taxus yunnanensis” (J Nat Prod, 2011).

For one series, the target named is Cytochrome P450 3A4 (Homo sapiens, UniProt P08684). Description: Inhibition of CYP3A4 after 30 mins by fluorometric assay. The series is classed as ADME. Conditions: for pIC50: read-out: IC50. A digest of the protocol: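 cDNA-expressed CYP3A4 in insect cell microsomes (with insect cell control protein) O-dealkylating 7-benzyloxy-4-trifluoromethylcoumarin to fluorescent 7-HFC. Samples in MeOH, 8-point 1:3 serial dilutions in pH 7.4 potassium phosphate with an NADP+/glucose-6-phosphate/G6PDH/MgCl2 regenerating system. 10 min prewarm, 30 min at 37 °C, stopped with acetonitrile–Tris base. Triplicate; IC50 by linear interpolation.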

The target in a further series is Cytochrome P450 2D6 (Homo sapiens, UniProt P10635). Description: Inhibition of CYP2D6 after 30 mins by fluorometric assay. The series is classed as ADME. To be noted: for pIC50: read-out: IC50. A digest of the protocol:
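cDNA-expressed CYP2D6 in insect cell microsomes with AMMC ([…] in the enzyme/substrate mix), in pH 7.4 phosphate buffer with an NADP+/glucose-6-phosphate/G6PDH/MgCl2 regenerating system. Compound in MeOH, eight-point 1:3 serial dilution. 10 min prewarm, then 30 min at 37 °C. Stopped with acetonitrile–Tris. Triplicate; IC50 by linear interpolation.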

Molecules are shown by their SMILES. pIC50: −log10 of the molar value.

Sequence of Cytochrome P450 2D6 (P10635 whole entry): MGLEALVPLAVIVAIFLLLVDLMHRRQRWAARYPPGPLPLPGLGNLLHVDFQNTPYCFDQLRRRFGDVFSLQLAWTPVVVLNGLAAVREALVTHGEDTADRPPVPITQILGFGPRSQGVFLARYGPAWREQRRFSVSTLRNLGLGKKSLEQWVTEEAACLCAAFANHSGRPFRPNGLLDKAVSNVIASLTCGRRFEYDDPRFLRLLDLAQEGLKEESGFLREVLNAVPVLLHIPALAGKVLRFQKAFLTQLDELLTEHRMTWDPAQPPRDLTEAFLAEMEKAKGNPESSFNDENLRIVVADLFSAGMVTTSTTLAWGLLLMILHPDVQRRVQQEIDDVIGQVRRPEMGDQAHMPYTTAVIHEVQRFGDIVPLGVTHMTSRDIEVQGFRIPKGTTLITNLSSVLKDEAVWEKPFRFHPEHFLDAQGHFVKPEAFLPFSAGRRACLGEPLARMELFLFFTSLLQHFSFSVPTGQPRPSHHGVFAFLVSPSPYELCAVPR
Sequence of Cytochrome P450 3A4 (P08684 whole entry): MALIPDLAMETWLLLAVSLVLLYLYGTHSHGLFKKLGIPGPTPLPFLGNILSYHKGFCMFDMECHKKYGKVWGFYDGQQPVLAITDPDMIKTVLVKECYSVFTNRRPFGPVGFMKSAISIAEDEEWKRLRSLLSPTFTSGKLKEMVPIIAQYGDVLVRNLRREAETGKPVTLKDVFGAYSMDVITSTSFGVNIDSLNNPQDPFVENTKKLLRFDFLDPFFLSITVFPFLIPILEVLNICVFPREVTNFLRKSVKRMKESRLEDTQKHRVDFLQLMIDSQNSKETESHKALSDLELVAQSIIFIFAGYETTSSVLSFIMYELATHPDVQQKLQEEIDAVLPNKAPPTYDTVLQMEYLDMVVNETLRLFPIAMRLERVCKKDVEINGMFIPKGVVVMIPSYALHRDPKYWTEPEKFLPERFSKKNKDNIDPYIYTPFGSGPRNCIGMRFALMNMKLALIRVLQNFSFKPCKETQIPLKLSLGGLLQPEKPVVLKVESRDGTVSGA

Turning to `COc1cc2c(cc1O)C(=O)[C@@H](CO)[C@H](CO)C2`, the IC50 result against Cytochrome P450 3A4 and at Cytochrome P450 2D6 was “Not Active” in each case.
`COc1cc([C@H]2OC[C@H]([C@@H](O)c3ccc(O)c(OC)c3)[C@@H]2CO)ccc1O`: the figures for the pIC50 on Cytochrome P450 3A4 and on Cytochrome P450 2D6 were 4.18 and < 4.00, respectively.
The like results for `COc1cc([C@@H]2Oc3cc(CCCO)ccc3O[C@H]2CO)ccc1O` were, in that order, 4.27 and < 4.00.
As to `COc1cc([C@H](O)[C@H]2CO[C@H](c3ccc(O)c(O)c3)[C@H]2CO)ccc1O` [(7R)-7-HYDROXYTAXIRESINOL], the IC50 entry against Cytochrome P450 3A4 and on Cytochrome P450 2D6 was “Not Active” each time.
With `COc1cc(C[C@@H](CO)[C@H](CO)Cc2ccc(O)c(OC)c2)ccc1O` [(+)-SECOISOLARICIRESINOL], the negative logarithm of the IC50 (pIC50) at Cytochrome P450 3A4 is 4.33; on Cytochrome P450 2D6, < 4.00.
The corresponding values for `COc1cc([C@H]2c3cc(O)c(OC)cc3C[C@H]3C(=O)OC[C@H]23)ccc1O` [ALPHA-CONIDENDRIN] are 6.70 and 4.75.
The corresponding values for `COc1cc([C@H]2c3cc(O)c(OC)cc3C[C@@H](CO)[C@@H]2CO)ccc1O` [ISOLARICIRESINOL] are < 4.00 and 4.01.
For `COc1cc2c(cc1O)[C@H](c1ccc(O)c(O)c1)[C@@H](CO)[C@H](CO)C2` [ISOTAXIRESINOL], the IC50 entry on Cytochrome P450 3A4 and at Cytochrome P450 2D6 was “Not Active” in each case.
On to `COc1cc(C[C@H]2CO[C@H](c3ccc(O)c(OC)c3)[C@H]2CO)ccc1O` [LARICIRESINOL], for which the figures for the pIC50 on Cytochrome P450 3A4 and on Cytochrome P450 2D6 were 4.59 and < 4.00, respectively.
As to `COc1cc([C@@H](O)[C@@H]2CO[C@H](c3ccc(O)c(OC)c3)[C@H]2CO)ccc1O` [TANEGOOL], the IC50 entry on Cytochrome P450 3A4 and against Cytochrome P450 2D6 was “Not Active” in each case.
For the molecule `COc1cc(C[C@H]2CO[C@H](c3ccc(O)c(O)c3)[C@H]2CO)ccc1O` [TAXIRESINOL], the pIC50 at Cytochrome P450 3A4 was 4.07; at Cytochrome P450 2D6, 4.17.
